Converted amounts (≈) assume the structure as drawn. The source made the active and inactive calls. No cut-off for these calls is given here.
Tests used:
HepG2 = test: Antitumor activity against human HepG2 cells assessed as inhibition of cell growth measured after 48 hrs by MTT assay; type: functional, cell-based; details: HepG2, 48 h
Outline: (§1)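 MTT assay; cells seeded in 96-well plates, exposed 48 h to freshly prepared compound at five concentrations, four replicate wells each; MTT (5 mg/mL) added for 4 h, formazan dissolved in DMSO, absorbance at 490 nm. IC50 by nonlinear regression; mean of three independent experiments.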

HCT-116 = test: Antitumor activity against human HCT-116 cells assessed as inhibition of cell growth measured after 48 hrs by MTT assay; type: functional, cell-based; details: HCT-116, 48 h; outline: as §1
SW1990 = test: Antitumor activity against human SW1990 cells assessed as inhibition of cell growth measured after 48 hrs by MTT assay; type: functional, cell-based; details: SW1990, 48 h; outline: as §1
HEK293 = test: Cytotoxicity against human HEK293 cells assessed as reduction in cell viability measured after 48 hrs by MTT assay; type: cell-based; details: HEK293, 48 h; outline: as §1
[1] = molecular target: T1, DNA topoisomerase 1 (Homo sapiens) (UniProt P11387); test: Inhibition of human recombinant Topoisomerase 1 using supercoiled pBR322 DNA as substrate at 100 uM incubated for 30 mins by ethidium bromide staining based agarose gel electrophoresis
T1 sequence (whole entry): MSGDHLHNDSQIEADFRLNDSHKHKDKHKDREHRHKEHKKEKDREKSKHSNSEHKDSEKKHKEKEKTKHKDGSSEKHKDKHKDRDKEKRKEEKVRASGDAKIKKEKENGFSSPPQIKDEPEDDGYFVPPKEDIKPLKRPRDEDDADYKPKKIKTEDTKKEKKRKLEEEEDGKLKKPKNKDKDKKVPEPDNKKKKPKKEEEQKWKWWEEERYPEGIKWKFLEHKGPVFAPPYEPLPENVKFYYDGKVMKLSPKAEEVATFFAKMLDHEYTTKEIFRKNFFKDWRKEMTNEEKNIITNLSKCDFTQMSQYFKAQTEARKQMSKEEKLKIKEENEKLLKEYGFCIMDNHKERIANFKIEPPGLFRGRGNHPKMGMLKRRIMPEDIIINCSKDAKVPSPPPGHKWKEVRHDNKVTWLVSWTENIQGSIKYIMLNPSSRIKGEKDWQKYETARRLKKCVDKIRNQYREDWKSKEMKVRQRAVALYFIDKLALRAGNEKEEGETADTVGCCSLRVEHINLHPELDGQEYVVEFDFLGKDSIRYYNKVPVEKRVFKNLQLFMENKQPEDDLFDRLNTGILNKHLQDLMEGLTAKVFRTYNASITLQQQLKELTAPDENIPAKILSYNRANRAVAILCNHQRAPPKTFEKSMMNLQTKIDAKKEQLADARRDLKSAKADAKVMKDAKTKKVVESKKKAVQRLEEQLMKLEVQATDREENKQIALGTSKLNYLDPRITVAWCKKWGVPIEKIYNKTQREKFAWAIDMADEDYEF
Outline: (§2)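 Cell-free relaxation assay: 1 U recombinant human Topo I with 0.5 µg supercoiled pBR322 in Topo I buffer (Tris-HCl pH 8.0, KCl, MgCl2, DTT, 0.1% BSA), 37 °C for 30 min. 10-HCPT and irinotecan as positive controls. Supercoiled, relaxed and nicked forms resolved on 0.8% agarose in TAE, 90 V for 2 h, ethidium bromide stained.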

[2] = molecular target: T1, DNA topoisomerase 1 (Homo sapiens); test: Inhibition of human recombinant Topoisomerase 1 using supercoiled pBR322 DNA as substrate at 50 uM incubated for 30 mins by ethidium bromide staining based agarose gel electrophoresis; outline: as §2
[3] = Aqueous solubility of the compound in 0.1 M Na2HPO4 solution at pH 7.4 incubated for 24 hrs by HPLC analysis; type: physicochemical; details: buffer, pH 7.4, 24 h
Outline: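 Excess solid shaken in 0.2 mL 0.1 M phosphate buffer, pH 7.4, at 25 °C for 24 h, then filtered. Filtrate (100 µL) diluted to 1.5 mL and analysed by isocratic HPLC (CH3CN:H2O 40/60, 1.0 mL/min, 35 °C column, 254 nm). Concentration read from a calibration curve built from DMSO standards. Values are the mean of triplicate determinations, in mg/mL.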

[4] = Stability of compound in 10% phosphate buffer assessed as proportion of lactone form level at pH 7.4 measured after 48 hrs by HPLC analysis; type: physicochemical; details: read-out: Drug metabolism
Outline: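 1.0 mg dissolved in 50 mL 0.1 M phosphate buffer, pH 7.4, and shaken at 37 °C. […] Lactone versus carboxylate (ring-opened) form quantified by HPLC area normalisation. Mean of triplicate determinations.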

SMILES | IC50 (HepG2) | IC50 (HCT-116) | IC50 (SW1990) | IC50 (HEK293) | inhibition [1] | inhibition [2] | solubility [3] | remaining at 48 h [4]
CC[C@@]1(OC(=O)NCCO[C@@H]2O[C@H](COC(C)=O)[C@H](OC(C)=O)[C@H](OC(C)=O)[C@H]2OC(C)=O)C(=O)OCc2c1cc1n(c2=O)Cc2cc3ccccc3nc2-1 | 60.2 µM | 29.5 µM | 37.5 µM | 8.6 µM |  |  |  | 
CC[C@@]1(OC(=O)NCCO[C@@H]2O[C@H](COC(C)=O)[C@@H](OC(C)=O)[C@H](OC(C)=O)[C@@H]2OC(C)=O)C(=O)OCc2c1cc1n(c2=O)Cc2cc3ccccc3nc2-1 | 4.3 µM | 7.5 µM | 9.7 µM | 2.3 µM |  |  |  | 
CC[C@@]1(O)C(=O)OCc2c1cc1n(c2=O)Cc2cc3cc(O)ccc3nc2-1 |  |  |  |  | Active |  |  | 
CC[C@@]1(OC(=O)NCCO[C@@H]2O[C@H](COC(C)=O)[C@@H](OC(C)=O)[C@H](OC(C)=O)[C@@H]2O[C@H]2O[C@H](COC(C)=O)[C@@H](OC(C)=O)[C@H](OC(N)=O)[C@H]2OC(C)=O)C(=O)OCc2c1cc1n(c2=O)Cc2cc3ccccc3nc2-1 | 4.2 µM | 6.7 µM | 25.1 µM | 1.6 µM | Active |  |  | 
CC[C@@]1(OC(=O)NCCOCCOCCO[C@@H]2O[C@H](COC(C)=O)[C@H](OC(C)=O)[C@H](OC(C)=O)[C@H]2OC(C)=O)C(=O)OCc2c1cc1n(c2=O)Cc2cc3ccccc3nc2-1 | 0.7 µM | 0.9 µM | 8.3 µM | 0.8 µM | Active |  |  | 
CC[C@@]1(OC(=O)NCCOCCOCCO[C@@H]2O[C@H](CO)[C@@H](O)[C@H](OC(N)=O)[C@@H]2O)C(=O)OCc2c1cc1n(c2=O)Cc2cc3ccccc3nc2-1 | 0.8 µM | 0.9 µM | 18.2 µM | 0.4 µM |  |  |  | 
CC[C@@]1(OC(=O)NCCO[C@@H]2O[C@H](CO)[C@H](O)[C@H](O)[C@H]2O)C(=O)OCc2c1cc1n(c2=O)Cc2cc3ccccc3nc2-1 | 4.9 µM | 4.1 µM | 9.3 µM | 2.2 µM |  |  |  | 
CC[C@@]1(OC(=O)NCCOCCO[C@@H]2O[C@H](CO)[C@@H](O)[C@H](O)[C@@H]2O)C(=O)OCc2c1cc1n(c2=O)Cc2cc3ccccc3nc2-1 | 0.3 µM | 5.6 µM | 3.2 µM | 22.4 µM |  |  |  | 
CC[C@@]1(OC(=O)NCCOCCOC2O[C@H](COC(C)=O)[C@@H](OC(C)=O)[C@H](OC(C)=O)[C@H]2OC(C)=O)C(=O)OCc2c1cc1n(c2=O)Cc2cc3ccccc3nc2-1 (single isomer, unassigned) | 2.1 µM | 4.2 µM | 10.3 µM | 12.3 µM |  |  |  | 
CC[C@@]1(OC(=O)NCCOCCOCCO[C@@H]2O[C@H](COC(C)=O)[C@@H](OC(C)=O)[C@H](OC(C)=O)[C@H]2OC(C)=O)C(=O)OCc2c1cc1n(c2=O)Cc2cc3ccccc3nc2-1 | 0.7 µM | 0.8 µM | 4.5 µM | 0.6 µM |  |  |  | 
CC[C@@]1(OC(=O)NCCOCCO[C@@H]2O[C@H](COC(C)=O)[C@@H](OC(C)=O)[C@H](OC(C)=O)[C@@H]2O[C@H]2O[C@H](COC(C)=O)[C@@H](OC(C)=O)[C@H](OC(N)=O)[C@H]2OC(C)=O)C(=O)OCc2c1cc1n(c2=O)Cc2cc3ccccc3nc2-1 | 1.6 µM | 1.3 µM | 11.3 µM | 1.5 µM | Active | Active |  | 
CC[C@@]1(OC(=O)NCCO[C@@H]2O[C@H](COC(C)=O)[C@@H](OC(C)=O)[C@H](OC(C)=O)[C@H]2OC(C)=O)C(=O)OCc2c1cc1n(c2=O)Cc2cc3ccccc3nc2-1 | 29.9 µM | 15 µM | 24.8 µM | 29.5 µM |  |  |  | 
CC[C@@]1(OC(=O)NCCO[C@@H]2O[C@H](CO)[C@@H](O)[C@H](O)[C@@H]2O)C(=O)OCc2c1cc1n(c2=O)Cc2cc3ccccc3nc2-1 | 10.3 µM | 8.2 µM | 20.4 µM | 5.8 µM |  |  |  | 
CC[C@@]1(OC(=O)NCCOCCO[C@@H]2O[C@H](CO)[C@H](O)[C@H](O)[C@H]2O)C(=O)OCc2c1cc1n(c2=O)Cc2cc3ccccc3nc2-1 | 2.8 µM | 2.6 µM | 10.6 µM | 43.5 µM |  |  |  | 
CC[C@@]1(OC(=O)NCCO[C@@H]2O[C@H](COC(C)=O)[C@@H](OC(C)=O)[C@H](OC(N)=O)[C@@H]2OC(C)=O)C(=O)OCc2c1cc1n(c2=O)Cc2cc3ccccc3nc2-1 | 18.5 µM | 10.8 µM | 20.6 µM | 3.9 µM |  |  |  | 
CC[C@@]1(OC(=O)NCCOCCO[C@@H]2O[C@H](COC(C)=O)[C@@H](OC(C)=O)[C@H](OC(N)=O)[C@@H]2OC(C)=O)C(=O)OCc2c1cc1n(c2=O)Cc2cc3ccccc3nc2-1 | 3.7 µM | 3.6 µM | 7.6 µM | 50.2 µM |  |  |  | 
CC[C@@]1(OC(=O)NCCOCCOCCOC2O[C@H](COC(C)=O)[C@@H](OC(C)=O)[C@H](OC(N)=O)[C@@H]2OC(C)=O)C(=O)OCc2c1cc1n(c2=O)Cc2cc3ccccc3nc2-1 (single isomer, unassigned) | 1.8 µM | 4.6 µM | 31.4 µM | 3.4 µM |  |  |  | 
CC[C@@]1(OC(=O)NCCOCCOCCO[C@@H]2O[C@H](COC(C)=O)[C@@H](OC(C)=O)[C@H](OC(C)=O)[C@@H]2OC(C)=O)C(=O)OCc2c1cc1n(c2=O)Cc2cc3ccccc3nc2-1 | 1.6 µM | 0.6 µM | 28.9 µM | 3.4 µM |  |  |  | 
CC[C@@]1(OC(=O)NCCO[C@@H]2O[C@H](CO)[C@@H](O)[C@H](OC(N)=O)[C@@H]2O)C(=O)OCc2c1cc1n(c2=O)Cc2cc3ccccc3nc2-1 | 11.6 µM | 2.3 µM | 32.8 µM | 3.2 µM |  |  |  | 
CC[C@@]1(OC(=O)NCCOCCO[C@@H]2O[C@H](CO)[C@@H](O)[C@H](O)[C@H]2O)C(=O)OCc2c1cc1n(c2=O)Cc2cc3ccccc3nc2-1 | 1.2 µM | 0.5 µM | 9.6 µM | 24.6 µM |  |  |  | 
CC[C@@]1(O)C(=O)OCc2c1cc1n(c2=O)Cc2cc3ccccc3nc2-1 [CAMPTOTHECIN] | 0.4 µM | 0.4 µM | 0.2 µM | 0.6 µM |  |  | 60 µg/mL (≈ 172 µM) | 5%
CC[C@@]1(OC(=O)NCCOCCOCCO[C@@H]2O[C@H](CO)[C@@H](O)[C@H](O)[C@H]2O)C(=O)OCc2c1cc1n(c2=O)Cc2cc3ccccc3nc2-1 | 1.3 µM | 4.8 µM | 12.5 µM | 0.7 µM |  |  |  | 
CC[C@@]1(OC(=O)NCCOCCOCCO[C@@H]2O[C@H](CO)[C@@H](O)[C@H](O)[C@@H]2O)C(=O)OCc2c1cc1n(c2=O)Cc2cc3ccccc3nc2-1 | 0.8 µM | 0.5 µM | 16.3 µM | 0.6 µM |  |  |  | 
CC[C@@]1(OC(=O)NCCOCCOCCO[C@@H]2O[C@H](CO)[C@H](O)[C@H](O)[C@H]2O)C(=O)OCc2c1cc1n(c2=O)Cc2cc3ccccc3nc2-1 | 1.2 µM | 8.2 µM | 19.9 µM | 0.7 µM | Active |  |  | 
CC[C@@]1(OC(=O)NCCOCCOC2O[C@H](COC(C)=O)[C@@H](OC(C)=O)[C@H](OC(C)=O)[C@@H]2OC(C)=O)C(=O)OCc2c1cc1n(c2=O)Cc2cc3ccccc3nc2-1 (single isomer, unassigned) | 4.8 µM | 4.4 µM | 10.3 µM | 20.6 µM |  |  |  | 
CC[C@@]1(OC(=O)NCCO[C@@H]2O[C@H](CO)[C@@H](O)[C@H](O)[C@H]2O)C(=O)OCc2c1cc1n(c2=O)Cc2cc3ccccc3nc2-1 | 3.8 µM | 4.3 µM | 10.3 µM | 3.5 µM |  |  |  | 
